From ChEMBL document CHEMBL1144999, “Identification of a novel, selective GABA(A) alpha5 receptor inverse agonist which enhances cognition” (J Med Chem, 2003)

How the values were obtained:
[1] = target: T1, Gamma-aminobutyric acid receptor subunit alpha-5 (Homo sapiens) (UniProt P31644); test: Binding selectivity for human gamma-aminobutyric-acid A receptor alpha-5 over GABA A alpha1,alpha2 and alpha-3 receptors
T1 sequence (whole entry): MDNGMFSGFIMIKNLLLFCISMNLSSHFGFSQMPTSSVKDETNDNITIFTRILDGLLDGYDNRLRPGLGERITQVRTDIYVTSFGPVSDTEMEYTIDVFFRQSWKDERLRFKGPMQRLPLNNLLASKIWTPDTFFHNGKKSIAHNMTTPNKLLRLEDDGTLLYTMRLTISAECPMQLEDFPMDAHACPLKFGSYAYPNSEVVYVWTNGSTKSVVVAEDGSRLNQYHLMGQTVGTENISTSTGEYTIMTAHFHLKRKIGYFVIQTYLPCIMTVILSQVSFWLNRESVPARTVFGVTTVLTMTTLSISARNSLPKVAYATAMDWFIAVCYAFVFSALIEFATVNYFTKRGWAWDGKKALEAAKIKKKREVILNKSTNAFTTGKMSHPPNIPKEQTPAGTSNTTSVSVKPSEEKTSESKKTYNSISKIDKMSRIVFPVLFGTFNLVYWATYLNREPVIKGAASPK

[2] = target: T2, GABA-A receptor; alpha-3/beta-3/gamma-2 (Homo sapiens, UniProt P18507+P28472+P34903); test: Binding affinity to human gamma-amino butyric-acid A receptor alpha-3-beta-3-gamma-2, using a [3H]-Ro- 15-1788 radioligand; type: protein-complex assay
T2 sequence (P18507 whole entry): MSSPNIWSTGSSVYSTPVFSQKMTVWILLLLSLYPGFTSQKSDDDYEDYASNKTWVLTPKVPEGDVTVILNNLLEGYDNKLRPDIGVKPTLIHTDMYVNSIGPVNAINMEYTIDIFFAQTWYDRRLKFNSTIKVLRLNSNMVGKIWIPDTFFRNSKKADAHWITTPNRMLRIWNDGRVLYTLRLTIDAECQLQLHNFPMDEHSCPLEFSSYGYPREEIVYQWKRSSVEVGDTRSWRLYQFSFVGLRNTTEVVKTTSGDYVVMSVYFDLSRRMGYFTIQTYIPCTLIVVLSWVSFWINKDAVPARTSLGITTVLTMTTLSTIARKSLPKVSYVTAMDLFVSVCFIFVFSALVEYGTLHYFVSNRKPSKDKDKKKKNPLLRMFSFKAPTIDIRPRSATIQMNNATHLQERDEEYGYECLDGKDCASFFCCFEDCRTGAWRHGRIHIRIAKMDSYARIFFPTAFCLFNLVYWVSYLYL
T2 sequence (P28472 whole entry): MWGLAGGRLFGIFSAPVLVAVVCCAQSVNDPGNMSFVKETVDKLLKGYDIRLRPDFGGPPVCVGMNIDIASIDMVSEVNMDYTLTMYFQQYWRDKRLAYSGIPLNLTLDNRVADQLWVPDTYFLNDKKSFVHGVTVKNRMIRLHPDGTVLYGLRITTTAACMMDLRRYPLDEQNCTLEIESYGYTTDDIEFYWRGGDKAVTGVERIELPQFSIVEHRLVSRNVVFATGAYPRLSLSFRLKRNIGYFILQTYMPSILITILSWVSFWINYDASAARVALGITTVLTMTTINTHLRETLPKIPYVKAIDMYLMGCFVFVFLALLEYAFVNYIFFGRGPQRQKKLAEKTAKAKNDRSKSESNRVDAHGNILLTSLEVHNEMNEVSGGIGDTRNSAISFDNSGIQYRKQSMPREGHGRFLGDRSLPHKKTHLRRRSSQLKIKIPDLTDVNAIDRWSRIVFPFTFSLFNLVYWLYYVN
T2 sequence (P34903 whole entry): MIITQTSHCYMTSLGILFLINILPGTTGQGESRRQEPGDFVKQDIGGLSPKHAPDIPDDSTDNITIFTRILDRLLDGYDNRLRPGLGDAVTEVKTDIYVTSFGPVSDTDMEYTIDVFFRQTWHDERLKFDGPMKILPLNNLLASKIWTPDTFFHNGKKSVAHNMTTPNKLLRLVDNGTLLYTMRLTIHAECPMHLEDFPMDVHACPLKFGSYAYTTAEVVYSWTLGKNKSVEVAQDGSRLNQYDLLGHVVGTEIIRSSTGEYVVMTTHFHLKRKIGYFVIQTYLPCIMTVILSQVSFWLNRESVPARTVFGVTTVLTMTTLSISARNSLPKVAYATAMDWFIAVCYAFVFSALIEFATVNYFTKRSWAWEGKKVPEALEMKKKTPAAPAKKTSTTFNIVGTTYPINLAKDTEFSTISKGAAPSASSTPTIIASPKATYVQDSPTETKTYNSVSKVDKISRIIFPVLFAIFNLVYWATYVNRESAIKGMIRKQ
Method in brief: (§1)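 Displacement of [3H]Ro 15-1788 binding from harvested L(tk-) cells stably expressing human recombinant GABA-A receptors with β3 and γ2 subunits plus α1, α2, α3 or α5. […] Ki given as geometric mean ± SEM of three independent determinations.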

[3] = target: T3, GABA-A receptor; alpha-2/beta-3/gamma-2 (Homo sapiens, UniProt P18507+P28472+P47869); test: Binding affinity to human gamma-amino butyric-acid A receptor alpha-2-beta-3-gamma-2, using a [3H]-Ro- 15-1788 radioligand; type: protein-complex assay; method in brief: as §1
T3 sequence (P18507 whole entry): T2 sequence (P18507 whole entry)
T3 sequence (P28472 whole entry): T2 sequence (P28472 whole entry)
T3 sequence (P47869 whole entry): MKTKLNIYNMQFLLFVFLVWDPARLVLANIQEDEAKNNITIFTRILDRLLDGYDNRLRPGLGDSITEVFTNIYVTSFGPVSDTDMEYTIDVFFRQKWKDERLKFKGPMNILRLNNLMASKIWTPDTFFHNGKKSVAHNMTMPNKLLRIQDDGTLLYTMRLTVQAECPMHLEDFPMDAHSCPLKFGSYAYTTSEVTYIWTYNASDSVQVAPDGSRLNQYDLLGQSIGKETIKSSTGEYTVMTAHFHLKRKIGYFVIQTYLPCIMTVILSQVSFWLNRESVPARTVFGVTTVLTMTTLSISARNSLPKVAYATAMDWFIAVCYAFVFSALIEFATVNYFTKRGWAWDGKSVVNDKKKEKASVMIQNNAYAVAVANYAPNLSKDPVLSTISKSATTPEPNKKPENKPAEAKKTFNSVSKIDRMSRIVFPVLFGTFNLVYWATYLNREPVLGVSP

[4] = target: T4, GABA-A receptor; alpha-1/beta-3/gamma-2 (Homo sapiens, UniProt P14867+P18507+P28472); test: Binding affinity to human gamma-aminobutyric-acid A receptor alpha-1-beta-3-gamma-2, determined using [3H]-Ro- 15-1788 radioligand; type: protein-complex assay; method in brief: as §1
T4 sequence (P14867 whole entry): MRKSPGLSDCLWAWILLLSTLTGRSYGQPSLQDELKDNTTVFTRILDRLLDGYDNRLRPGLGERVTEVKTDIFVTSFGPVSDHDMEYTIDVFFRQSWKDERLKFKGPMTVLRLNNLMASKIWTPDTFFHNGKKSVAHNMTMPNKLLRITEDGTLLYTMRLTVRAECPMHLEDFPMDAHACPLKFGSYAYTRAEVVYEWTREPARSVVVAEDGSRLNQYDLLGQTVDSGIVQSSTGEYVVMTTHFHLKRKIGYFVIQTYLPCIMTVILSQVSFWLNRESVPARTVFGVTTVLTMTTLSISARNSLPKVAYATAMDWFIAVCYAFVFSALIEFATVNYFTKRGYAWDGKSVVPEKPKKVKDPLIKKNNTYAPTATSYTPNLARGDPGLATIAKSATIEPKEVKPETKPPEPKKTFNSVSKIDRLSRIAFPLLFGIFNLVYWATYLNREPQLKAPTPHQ
T4 sequence (P18507 whole entry): T2 sequence (P18507 whole entry)
T4 sequence (P28472 whole entry): T2 sequence (P28472 whole entry)

[5] = target: T5, GABA-A receptor; alpha-5/beta-3/gamma-2 (Homo sapiens, UniProt P18507+P28472+P31644); test: Binding affinity to human GABA A alpha-5-beta-3-gamma-2 receptor, using a [3H]-Ro- 15-1788 radioligand; type: protein-complex assay; method in brief: as §1
T5 sequence (P18507 whole entry): T2 sequence (P18507 whole entry)
T5 sequence (P28472 whole entry): T2 sequence (P28472 whole entry)
T5 sequence (P31644 whole entry): T1 sequence (whole entry)

[6] = target: GABA-A receptor; alpha-5/beta-3/gamma-2 (Homo sapiens) (UniProt P18507+P28472+P31644); test: Efficacy for GABA-A receptor alpha-5-beta-3-gamma-2 subunits expressed in Xenopus laevis oocytes by two-electrode voltage clamp recording; type: cell-based; conditions: Oocyte
Method in brief: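 Two-electrode voltage clamp on Xenopus laevis oocytes injected with human α5β3γ2 cDNA, recorded 2-4 days after injection. Expression checked with 3 mM GABA; oocytes with currents <0.3 μA rejected. A GABA EC20 was determined per oocyte. Compound applied at a single concentration near 100× Ki. Efficacy (%) = (current with compound/control EC20 current × 100) − 100.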

SMILES | Selectivity [1] | Ki [2] | Ki [3] | Ki [4] | Ki [5] | Efficacy [6]
CSc1sc(-c2cncs2)c2c1C(=O)CC(C)(C)C2 | 12 | 159 nM | 161 nM | 175 nM | 15 nM | 
CC1(C)CC(=O)c2c(SCCCO)sc(-c3nccs3)c2C1 | 17 | 48 nM | 48 nM | 79 nM | 4.7 nM | 25
CC1(C)CC(=O)c2c(Sc3nccs3)sc(-c3cc[nH]n3)c2C1 | 34 | 48 nM | 19 nM | 4.3 nM | 1.4 nM | -7
CSc1sc(-c2nc(C)no2)c2c1C(=O)CC(C)(C)C2 | > 8 | 185 nM | > 300 nM | > 300 nM | 37 nM | 
CC1(C)CC(=O)c2c(SCCO)sc(-c3cc[nH]n3)c2C1 | 11 |  |  |  |  | 
CSc1sc(-c2nccs2)c2c1C(=O)CC(C)(C)C2 | 28 |  |  |  |  | -24
CNc1sc(-c2cc[nH]n2)c2c1C(=O)CC(C)(C)C2 | > 2 | > 300 nM | > 300 nM | > 300 nM | 132 nM | 
CC1(C)CC(=O)c2csc(-c3cc[nH]n3)c2C1 |  | > 300 nM | > 300 nM | > 300 nM | > 300 nM | 
CSc1sc(-c2ccccn2)c2c1C(=O)CC(C)(C)C2 | 26 |  |  |  |  | -31
CC1(C)CC(=O)c2c(SCCCO)sc(-c3cc[nH]n3)c2C1 | 13 | 50 nM | 46 nM | 60 nM | 4.7 nM | 
CC1(C)CC(=O)c2c(NCCO)sc(-c3cc[nH]n3)c2C1 | > 4 | > 300 nM | > 300 nM | > 300 nM | 78 nM | 
CC(C)Nc1sc(-c2cc[nH]n2)c2c1C(=O)CC(C)(C)C2 | 22 | 87 nM | 44 nM | 72 nM | 3.9 nM | -2
CCCCSc1sc(-c2cc[nH]n2)c2c1C(=O)CC(C)(C)C2 | 10 | 182 nM | 184 nM | 57 nM | 18 nM | 
CC(C)Oc1sc(-c2cc[nH]n2)c2c1C(=O)CC(C)(C)C2 | 18 | 69 nM | 182 nM | 119 nM | 15 nM | 
CC(C)Sc1sc(-c2cc[nH]n2)c2c1C(=O)CC(C)(C)C2 | 6 |  |  |  |  | 
CSc1sc(-c2ccc[nH]2)c2c1C(=O)CC(C)(C)C2 | > 4 | > 300 nM | > 300 nM | > 300 nM | 85 nM | 
CCc1sc(-c2cc[nH]n2)c2c1C(=O)CC(C)(C)C2 | 22 | 240 nM | 162 nM | 211 nM | 11 nM | 
CC1(C)CC(=O)c2c(SCCO)sc(-c3ccccn3)c2C1 | 20 |  |  |  |  | -39
CC1(C)CC(=O)c2c(Sc3nccs3)sc(-c3nccs3)c2C1 | 28 | 28 nM | 39 nM | 24 nM | 1.4 nM | -5
COc1sc(-c2cc[nH]n2)c2c1C(=O)CC(C)(C)C2 | > 5 | > 300 nM | > 300 nM | > 300 nM | 67 nM | 
CC1(C)CC(=O)c2c(SC(C)(C)C)sc(-c3cc[nH]n3)c2C1 | > 2 | > 300 nM | > 300 nM | > 300 nM | 170 nM | 
CSc1sc(-c2cc[nH]n2)c2c1C(=O)CC(C)(C)C2 | 13 |  |  |  |  | -3
CC1(C)CC(=O)c2c(Sc3cccs3)sc(-c3cc[nH]n3)c2C1 | 8 | 18 nM | 7.6 nM | 10 nM | 2.4 nM | 
CSc1sc(-c2cccnc2)c2c1C(=O)CC(C)(C)C2 | 28 |  |  |  |  | -40
CSc1sc(-c2ccccc2)c2c1C(=O)CC(C)(C)C2 |  | > 300 nM | > 300 nM | > 300 nM | > 300 nM | 
CCSc1sc(-c2cc[nH]n2)c2c1C(=O)CC(C)(C)C2 | 10 |  |  |  |  | 
CCCSc1sc(-c2cc[nH]n2)c2c1C(=O)CC(C)(C)C2 | 9 | 41 nM | 28 nM | 22 nM | 4.6 nM | 
CSc1sc(-c2ncn(C)n2)c2c1C(=O)CC(C)(C)C2 | 14 | 102 nM | 49 nM | 267 nM | 19 nM | 
CSc1sc(-c2ccncc2)c2c1C(=O)CC(C)(C)C2 | 19 |  |  |  |  | -20
